In the M2OR odorant receptor database:

Legend:
Conditions in all cases: stereoisomer not certain
O5AN1 = test system: T1, O5AN1
T1 sequence (whole entry): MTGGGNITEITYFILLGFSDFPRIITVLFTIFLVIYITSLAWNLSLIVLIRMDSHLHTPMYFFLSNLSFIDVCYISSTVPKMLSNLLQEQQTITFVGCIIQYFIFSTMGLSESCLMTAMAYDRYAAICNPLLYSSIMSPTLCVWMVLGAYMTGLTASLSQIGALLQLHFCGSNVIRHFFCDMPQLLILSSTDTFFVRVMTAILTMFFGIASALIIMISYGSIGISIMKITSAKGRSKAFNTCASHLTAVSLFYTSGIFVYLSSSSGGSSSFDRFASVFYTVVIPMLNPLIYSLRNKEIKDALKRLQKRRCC
In short: (§1)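 Whether a receptor–molecule pair is responsive (active) rests on the original authors' judgment that its measured signal was statistically different from baseline. Pairs without that judgment are non-responsive (inactive). Sources used varied assay methods, commonly transient luciferase assays in mammalian cell lines.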

O56A4 I247A = test system: O56A4 I247A
O56A4 I247A, sequence (as listed by the source, stated change not applied): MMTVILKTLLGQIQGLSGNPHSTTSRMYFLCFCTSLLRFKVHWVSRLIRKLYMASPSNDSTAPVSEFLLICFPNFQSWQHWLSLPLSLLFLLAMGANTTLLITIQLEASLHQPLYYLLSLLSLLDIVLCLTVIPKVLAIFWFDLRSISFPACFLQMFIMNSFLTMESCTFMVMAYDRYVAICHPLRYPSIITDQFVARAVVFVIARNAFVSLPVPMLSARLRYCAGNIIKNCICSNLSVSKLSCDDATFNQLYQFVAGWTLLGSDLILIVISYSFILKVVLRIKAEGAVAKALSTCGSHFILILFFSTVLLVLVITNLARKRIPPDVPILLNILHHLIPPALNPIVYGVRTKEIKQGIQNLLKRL
In short: as §1

O56A4 I247V = test system: O56A4 I247V
O56A4 I247V, sequence (as listed by the source, stated change not applied): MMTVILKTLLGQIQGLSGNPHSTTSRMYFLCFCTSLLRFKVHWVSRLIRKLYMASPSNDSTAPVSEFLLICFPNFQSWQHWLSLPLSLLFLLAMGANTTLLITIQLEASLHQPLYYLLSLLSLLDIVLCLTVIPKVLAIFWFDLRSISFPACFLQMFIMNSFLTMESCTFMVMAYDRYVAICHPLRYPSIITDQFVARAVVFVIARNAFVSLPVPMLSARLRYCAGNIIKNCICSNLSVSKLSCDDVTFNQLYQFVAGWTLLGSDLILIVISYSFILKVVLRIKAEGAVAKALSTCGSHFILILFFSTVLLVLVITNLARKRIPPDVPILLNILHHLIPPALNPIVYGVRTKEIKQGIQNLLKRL
In short: as §1

O56A4 = test system: O56A4
O56A4, sequence (as listed by the source): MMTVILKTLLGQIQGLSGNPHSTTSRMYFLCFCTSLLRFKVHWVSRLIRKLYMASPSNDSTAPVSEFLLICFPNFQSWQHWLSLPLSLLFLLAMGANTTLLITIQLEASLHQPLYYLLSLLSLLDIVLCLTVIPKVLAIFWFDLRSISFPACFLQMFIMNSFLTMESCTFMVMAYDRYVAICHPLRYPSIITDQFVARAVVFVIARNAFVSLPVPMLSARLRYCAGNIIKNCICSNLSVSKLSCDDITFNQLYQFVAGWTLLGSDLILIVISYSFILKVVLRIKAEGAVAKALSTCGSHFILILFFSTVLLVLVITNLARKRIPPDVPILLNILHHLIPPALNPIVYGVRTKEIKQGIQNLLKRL
In short: as §1

O56A5 V104L = test system: O56A5 V104L
O56A5 V104L, sequence (as listed by the source, stated change not applied): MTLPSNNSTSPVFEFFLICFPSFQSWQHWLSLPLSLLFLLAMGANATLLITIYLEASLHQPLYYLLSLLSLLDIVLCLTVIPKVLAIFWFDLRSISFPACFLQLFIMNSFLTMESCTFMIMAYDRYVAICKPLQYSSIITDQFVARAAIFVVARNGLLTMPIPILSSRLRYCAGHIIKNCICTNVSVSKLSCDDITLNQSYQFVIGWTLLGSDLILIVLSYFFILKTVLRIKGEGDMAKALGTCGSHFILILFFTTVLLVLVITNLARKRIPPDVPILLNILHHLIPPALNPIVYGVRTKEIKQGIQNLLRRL
In short: as §1

O56B1 C106R L214F = test system: O56B1 C106R L214F
In short: as §1

O56B1 L214F = test system: O56B1 L214F
O56B1 L214F, sequence (as listed by the source, stated change not applied): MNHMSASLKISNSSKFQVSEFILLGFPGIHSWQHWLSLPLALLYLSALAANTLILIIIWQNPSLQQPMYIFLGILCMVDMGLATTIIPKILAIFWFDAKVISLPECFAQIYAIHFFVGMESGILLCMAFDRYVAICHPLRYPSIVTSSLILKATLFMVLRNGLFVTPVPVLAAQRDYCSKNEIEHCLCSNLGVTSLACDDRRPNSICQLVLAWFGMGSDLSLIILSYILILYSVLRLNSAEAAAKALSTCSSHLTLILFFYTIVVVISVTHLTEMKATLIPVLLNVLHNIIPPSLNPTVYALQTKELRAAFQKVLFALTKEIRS
In short: as §1

O56B4 = test system: O56B4
O56B4, sequence (as listed by the source): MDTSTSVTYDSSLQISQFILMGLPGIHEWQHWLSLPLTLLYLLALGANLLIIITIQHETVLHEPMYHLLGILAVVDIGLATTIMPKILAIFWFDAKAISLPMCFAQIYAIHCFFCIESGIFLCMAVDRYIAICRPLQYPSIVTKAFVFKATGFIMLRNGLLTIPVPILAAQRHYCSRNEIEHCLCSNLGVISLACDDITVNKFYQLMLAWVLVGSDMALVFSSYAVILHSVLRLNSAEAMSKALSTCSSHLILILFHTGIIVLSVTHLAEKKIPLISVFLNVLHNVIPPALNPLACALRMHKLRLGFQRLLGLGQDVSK
In short: as §1

O5AC2 = test system: O5AC2
O5AC2, sequence (as listed by the source): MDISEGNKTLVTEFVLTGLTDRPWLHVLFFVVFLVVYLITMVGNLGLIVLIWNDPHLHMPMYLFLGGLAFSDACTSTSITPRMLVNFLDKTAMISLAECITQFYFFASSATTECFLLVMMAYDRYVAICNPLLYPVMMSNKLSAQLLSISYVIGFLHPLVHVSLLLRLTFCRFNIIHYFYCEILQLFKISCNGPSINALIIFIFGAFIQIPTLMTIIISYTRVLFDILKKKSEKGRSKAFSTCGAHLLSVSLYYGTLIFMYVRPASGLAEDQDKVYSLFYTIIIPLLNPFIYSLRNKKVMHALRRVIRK
In short: as §1

O5AK2 M92I = test system: O5AK2 M92I
O5AK2 M92I, sequence (as listed by the source, stated change not applied): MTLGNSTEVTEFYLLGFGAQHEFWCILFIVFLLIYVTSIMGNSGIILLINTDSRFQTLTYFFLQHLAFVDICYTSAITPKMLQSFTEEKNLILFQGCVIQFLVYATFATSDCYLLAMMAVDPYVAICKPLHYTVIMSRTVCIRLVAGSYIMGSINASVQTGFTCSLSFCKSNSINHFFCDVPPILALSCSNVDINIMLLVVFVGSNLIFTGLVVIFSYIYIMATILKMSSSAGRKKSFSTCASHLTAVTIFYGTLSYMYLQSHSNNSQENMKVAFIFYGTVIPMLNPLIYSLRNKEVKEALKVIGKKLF
In short: as §1

O5AN1 C142Y L289F = test system: O5AN1 C142Y L289F
In short: as §1

O5AN1 L289F = test system: O5AN1 L289F
O5AN1 L289F, sequence (as listed by the source, stated change not applied): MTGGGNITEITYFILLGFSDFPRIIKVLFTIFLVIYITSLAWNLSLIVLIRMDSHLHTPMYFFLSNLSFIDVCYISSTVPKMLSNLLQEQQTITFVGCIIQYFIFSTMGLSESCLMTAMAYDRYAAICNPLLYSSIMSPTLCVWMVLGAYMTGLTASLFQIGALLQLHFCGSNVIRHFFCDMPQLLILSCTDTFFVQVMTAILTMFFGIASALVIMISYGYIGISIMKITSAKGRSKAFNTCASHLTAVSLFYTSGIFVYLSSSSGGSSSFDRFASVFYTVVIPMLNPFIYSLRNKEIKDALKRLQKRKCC
In short: as §1

O5AP2 A105T = test system: O5AP2 A105T
O5AP2 A105T, sequence (as listed by the source, stated change not applied): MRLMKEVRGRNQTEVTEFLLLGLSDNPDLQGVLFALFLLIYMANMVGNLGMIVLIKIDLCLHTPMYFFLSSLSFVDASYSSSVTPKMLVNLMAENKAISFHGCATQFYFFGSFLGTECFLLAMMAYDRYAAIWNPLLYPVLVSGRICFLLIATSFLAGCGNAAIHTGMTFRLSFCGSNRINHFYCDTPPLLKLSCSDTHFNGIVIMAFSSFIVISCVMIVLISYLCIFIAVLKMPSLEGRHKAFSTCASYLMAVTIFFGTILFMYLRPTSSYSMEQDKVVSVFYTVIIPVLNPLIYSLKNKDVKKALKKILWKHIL
In short: as §1

O5AU1 = test system: O5AU1
O5AU1, sequence (as listed by the source): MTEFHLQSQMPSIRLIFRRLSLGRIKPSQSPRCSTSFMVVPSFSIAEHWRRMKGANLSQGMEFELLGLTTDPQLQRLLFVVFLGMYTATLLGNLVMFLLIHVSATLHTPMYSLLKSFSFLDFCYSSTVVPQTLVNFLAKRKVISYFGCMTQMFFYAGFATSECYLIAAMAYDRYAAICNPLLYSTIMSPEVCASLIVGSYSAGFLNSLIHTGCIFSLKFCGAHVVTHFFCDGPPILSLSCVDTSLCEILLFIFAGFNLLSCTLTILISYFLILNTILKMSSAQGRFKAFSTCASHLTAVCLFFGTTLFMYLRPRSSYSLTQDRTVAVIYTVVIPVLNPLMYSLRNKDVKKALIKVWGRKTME
In short: as §1

O5H14 = test system: O5H14
O5H14, sequence (as listed by the source): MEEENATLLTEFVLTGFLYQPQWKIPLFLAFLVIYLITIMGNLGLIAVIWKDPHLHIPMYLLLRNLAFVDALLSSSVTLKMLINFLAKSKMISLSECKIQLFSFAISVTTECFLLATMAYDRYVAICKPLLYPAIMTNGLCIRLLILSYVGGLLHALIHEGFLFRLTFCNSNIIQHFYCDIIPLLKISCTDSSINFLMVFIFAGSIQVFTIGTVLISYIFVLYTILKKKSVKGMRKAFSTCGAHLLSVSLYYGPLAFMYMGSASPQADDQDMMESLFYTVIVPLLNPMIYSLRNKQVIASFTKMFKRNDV
In short: as §1

O5H15 V108I S148T T167S = test system: O5H15 V108I S148T T167S
In short: as §1

O6C65 T222A = test system: O6C65 T222A
O6C65 T222A, sequence (as listed by the source, stated change not applied): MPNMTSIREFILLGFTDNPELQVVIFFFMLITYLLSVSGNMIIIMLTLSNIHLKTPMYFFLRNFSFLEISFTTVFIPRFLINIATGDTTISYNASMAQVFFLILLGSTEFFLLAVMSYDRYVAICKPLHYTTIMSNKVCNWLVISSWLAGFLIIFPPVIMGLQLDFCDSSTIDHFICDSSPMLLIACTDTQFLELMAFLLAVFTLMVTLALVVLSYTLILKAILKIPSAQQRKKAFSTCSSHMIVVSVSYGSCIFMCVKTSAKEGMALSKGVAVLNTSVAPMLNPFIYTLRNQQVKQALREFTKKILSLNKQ
In short: as §1

O6C70 L181P = test system: O6C70 L181P
O6C70 L181P, sequence (as listed by the source, stated change not applied): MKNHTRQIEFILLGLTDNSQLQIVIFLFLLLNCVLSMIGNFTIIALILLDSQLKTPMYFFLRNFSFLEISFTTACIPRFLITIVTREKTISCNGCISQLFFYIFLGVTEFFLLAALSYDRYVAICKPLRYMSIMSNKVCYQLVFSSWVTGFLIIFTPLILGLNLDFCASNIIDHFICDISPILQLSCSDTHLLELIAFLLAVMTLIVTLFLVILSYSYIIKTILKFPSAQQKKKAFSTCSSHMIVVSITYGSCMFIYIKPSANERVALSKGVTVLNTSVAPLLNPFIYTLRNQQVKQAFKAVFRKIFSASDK
In short: as §1

O7E24 S193F P242S = test system: O7E24 S193F P242S
In short: as §1

O7E24 = test system: O7E24
O7E24, sequence (as listed by the source): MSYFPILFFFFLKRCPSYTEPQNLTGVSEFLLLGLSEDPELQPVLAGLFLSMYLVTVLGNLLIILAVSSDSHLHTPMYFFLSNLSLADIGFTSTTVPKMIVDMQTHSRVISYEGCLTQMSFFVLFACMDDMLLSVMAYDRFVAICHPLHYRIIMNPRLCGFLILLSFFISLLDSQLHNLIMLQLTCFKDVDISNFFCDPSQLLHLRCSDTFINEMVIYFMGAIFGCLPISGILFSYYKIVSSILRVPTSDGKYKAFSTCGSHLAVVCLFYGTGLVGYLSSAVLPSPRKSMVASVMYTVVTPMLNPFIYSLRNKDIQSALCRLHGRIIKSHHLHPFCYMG
In short: as §1

Measured: odorant receptor agonist call;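 further: active if original authors judged signal statistically different from baseline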

CC(=O)c1cc(C(C)(C)C)cc2c1CCC2(C)C
inactive: O5AN1

C=CCOC(=O)Cc1ccccc1
inactive: O56A4 I247A | O56A4 I247V | O56A4 | O56A5 V104L | O56B1 C106R L214F | O56B1 L214F | O56B4 | O5AC2 | O5AK2 M92I | O5AN1 C142Y L289F | O5AN1 L289F | O5AP2 A105T | O5AU1 | O5H14 | O5H15 V108I S148T T167S | O6C65 T222A | O6C70 L181P | O7E24 S193F P242S | O7E24

CC(=O)c1cc2c(cc1C)C(C)(C)C(C)CC2(C)C (configuration not stated)
inactive: O5AN1

Cc1c([N+](=O)[O-])c(C)c([N+](=O)[O-])c(C(C)(C)C)c1[N+](=O)[O-]
active: O5AN1
